# “And” between values parts separate entries of the source, which are not always exact repeats. Equal values may be shown once.
# What was measured:
# HEK-293T = assay: Multiplex assay against HEK293T; format: toxicity, cell-based; conditions: human, number of replicates 2
# Method in brief: (§1)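 Imaging took place on a CQ1 microscope at 37°C and 5% CO2 once compound had been added to live cells stained at seeding with Hoechst33342, BioTracker Green Microtubule Cytoskeleton Dye, MitoTracker Red and Annexin V Alexa Fluor 680. CellPathfinder machine-learning gating classed cells as Hoechst high-intensity objects or normal cells, classed normal cells as having healthy, pyknosed or fragmented nuclei, and classed pyknosed cells as mitotic or apoptotic. Tubulin, mitochondrial-mass and membrane-permeability phenotypes are per cents of the healthy-nucleus cells.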
# U2OS = assay: Multiplex assay against U2OS; format: toxicity, cell-based; conditions: human, number of replicates 2; method in brief: as §1
# [1] = 12 h, 1 µM, compound concentration 1 uM
# [2] = 12 h, 10 µM, compound concentration 10 uM
# [3] = 24 h, 1 µM, compound concentration 1 uM
# [4] = 24 h, 10 µM, compound concentration 10 uM
# [5] = 48 h, 1 µM, compound concentration 1 uM
# [6] = 48 h, 10 µM, compound concentration 10 uM
compound,measurement,setting,value
Cc1cccc(S(=O)(=O)N(C)[C@H](C)CCN2CCC(C)CC2)c1.Cl,Population Apoptotic (%),HEK-293T; [1],51% and 50%
same,Population Fragmented Nuclei (%),HEK-293T; [1],4% and 1%
same,Population Healthy Nuclei (%),HEK-293T; [1],81% and 80%
same,Population Hoechst High Intensity Objects (%),HEK-293T; [1],5% and 6%
same,Population Membrane Permeable-Phenotype (%),HEK-293T; [1],4% and 6%
same,Population Mitochondria Different-Phenotype (%),HEK-293T; [1],16%
same,Population Mitotic Cells (%),HEK-293T; [1],48% and 50%
same,Population Normal (%),HEK-293T; [1],94% and 93%
same,Population Pyknosed Nuclei (%),HEK-293T; [1],13% and 17%
same,Population Tubulin-Different-Phenotype (%),HEK-293T; [1],61% and 51%
same,Total Cell Count,HEK-293T; [1],635 and 449
same,Population Apoptotic (%),HEK-293T; [2],52% and 62%
same,Population Fragmented Nuclei (%),HEK-293T; [2],4% and 3%
same,Population Healthy Nuclei (%),HEK-293T; [2],81% and 74%
same,Population Hoechst High Intensity Objects (%),HEK-293T; [2],7% and 9%
same,Population Membrane Permeable-Phenotype (%),HEK-293T; [2],3% and 4%
same,Population Mitochondria Different-Phenotype (%),HEK-293T; [2],24% and 29%
same,Population Mitotic Cells (%),HEK-293T; [2],47% and 37%
same,Population Normal (%),HEK-293T; [2],92% and 90%
same,Population Pyknosed Nuclei (%),HEK-293T; [2],14% and 22%
same,Population Tubulin-Different-Phenotype (%),HEK-293T; [2],70% and 65%
same,Total Cell Count,HEK-293T; [2],550 and 400
same,Population Apoptotic (%),HEK-293T; [3],45% and 63%
same,Population Fragmented Nuclei (%),HEK-293T; [3],6% and 2%
same,Population Healthy Nuclei (%),HEK-293T; [3],85% and 82%
same,Population Hoechst High Intensity Objects (%),HEK-293T; [3],6% and 9%
same,Population Membrane Permeable-Phenotype (%),HEK-293T; [3],4%
same,Population Mitochondria Different-Phenotype (%),HEK-293T; [3],7% and 10%
same,Population Mitotic Cells (%),HEK-293T; [3],54% and 36%
same,Population Normal (%),HEK-293T; [3],93% and 90%
same,Population Pyknosed Nuclei (%),HEK-293T; [3],8% and 15%
same,Population Tubulin-Different-Phenotype (%),HEK-293T; [3],36% and 37%
same,Total Cell Count,HEK-293T; [3],943 and 563
same,Population Apoptotic (%),HEK-293T; [4],64% and 54%
same,Population Fragmented Nuclei (%),HEK-293T; [4],4% and 3%
same,Population Healthy Nuclei (%),HEK-293T; [4],79% and 83%
same,Population Hoechst High Intensity Objects (%),HEK-293T; [4],9% and 6%
same,Population Membrane Permeable-Phenotype (%),HEK-293T; [4],4% and 3%
same,Population Mitochondria Different-Phenotype (%),HEK-293T; [4],15% and 9%
same,Population Mitotic Cells (%),HEK-293T; [4],35% and 45%
same,Population Normal (%),HEK-293T; [4],90% and 93%
same,Population Pyknosed Nuclei (%),HEK-293T; [4],16% and 12%
same,Population Tubulin-Different-Phenotype (%),HEK-293T; [4],50% and 49%
same,Total Cell Count,HEK-293T; [4],552 and 801
same,Population Apoptotic (%),HEK-293T; [5],15% and 36%
same,Population Fragmented Nuclei (%),HEK-293T; [5],10% and 7%
same,Population Healthy Nuclei (%),HEK-293T; [5],84% and 86%
same,Population Hoechst High Intensity Objects (%),HEK-293T; [5],8% and 6%
same,Population Membrane Permeable-Phenotype (%),HEK-293T; [5],5% and 3%
same,Population Mitochondria Different-Phenotype (%),HEK-293T; [5],0% and 3%
same,Population Mitotic Cells (%),HEK-293T; [5],85% and 63%
same,Population Normal (%),HEK-293T; [5],91% and 93%
same,Population Pyknosed Nuclei (%),HEK-293T; [5],4% and 5%
same,Population Tubulin-Different-Phenotype (%),HEK-293T; [5],16% and 20%
same,Total Cell Count,HEK-293T; [5],2361 and 1220
same,Population Apoptotic (%),HEK-293T; [6],39% and 41%
same,Population Fragmented Nuclei (%),HEK-293T; [6],11% and 10%
same,Population Healthy Nuclei (%),HEK-293T; [6],83%
same,Population Hoechst High Intensity Objects (%),HEK-293T; [6],9% and 8%
same,Population Membrane Permeable-Phenotype (%),HEK-293T; [6],7%
same,Population Mitochondria Different-Phenotype (%),HEK-293T; [6],1% and 3%
same,Population Mitotic Cells (%),HEK-293T; [6],60% and 58%
same,Population Normal (%),HEK-293T; [6],90% and 91%
same,Population Pyknosed Nuclei (%),HEK-293T; [6],5%
same,Population Tubulin-Different-Phenotype (%),HEK-293T; [6],27%
same,Total Cell Count,HEK-293T; [6],1730 and 1106
same,Population Apoptotic (%),U2OS; [1],72% and 100%
same,Population Fragmented Nuclei (%),U2OS; [1],5% and 14%
same,Population Healthy Nuclei (%),U2OS; [1],84% and 82%
same,Population Hoechst High Intensity Objects (%),U2OS; [1],0%
same,Population Membrane Permeable-Phenotype (%),U2OS; [1],0%
same,Population Mitochondria Different-Phenotype (%),U2OS; [1],0%
same,Population Normal (%),U2OS; [1],100%
same,Population Pyknosed Nuclei (%),U2OS; [1],10% and 2%
same,Population Apoptotic (%),U2OS; [2],50%
same,Population Healthy Nuclei (%),U2OS; [2],53% and 89%
same,Population Hoechst High Intensity Objects (%),U2OS; [2],0%
same,Population Membrane Permeable-Phenotype (%),U2OS; [2],0%
same,Population Mitochondria Different-Phenotype (%),U2OS; [2],0% and 1%
same,Population Mitotic Cells (%),U2OS; [2],50%
same,Population Normal (%),U2OS; [2],100%
same,Population Tubulin-Different-Phenotype (%),U2OS; [2],42% and 46%
same,Population Apoptotic (%),U2OS; [3],41% and 14%
same,Population Fragmented Nuclei (%),U2OS; [3],4% and 10%
same,Population Healthy Nuclei (%),U2OS; [3],83% and 71%
same,Population Hoechst High Intensity Objects (%),U2OS; [3],0%
same,Population Membrane Permeable-Phenotype (%),U2OS; [3],1% and 0%
same,Population Mitochondria Different-Phenotype (%),U2OS; [3],0%
same,Population Mitotic Cells (%),U2OS; [3],58% and 85%

# — ChEMBL document CHEMBL5303300, “EUbOPEN Chemogenomics Library - Multiplex” (2023)
